{"source": "ChEMBL document CHEMBL3779798", "about": "“Novel seleno- and thio-urea derivatives with potent in vitro activities against several cancer cell lines” (Eur J Med Chem, 2016)", "key": {"[1]": {"experiment": "Anticancer activity against human 1205 Lu cells assessed as inhibition of cell growth after 24 hrs by MTT assay", "format": "functional, cell-based", "outline": "(§1)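 MTT assay at 3,000 cells/well. Cells treated with DMSO or seven concentrations from 0.5 to 50 µM for 24, 48 or 72 h. MTT added 3 h before the end point; formazan dissolved in DMSO and read at 570 and 630 nm. IC50 is the concentration giving 50% growth inhibition. Media: PANC-1, BxPC3 and 1205Lu in DMEM; DU145 and A549 in RPMI 1640; HT29, HCT116 and RKO in McCoy's 5A, all with 10% FBS and pen/strep, at 37 °C and 5% CO2.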"}, "A549 [2]": {"test_system": "A549", "experiment": "Anticancer activity against human A549 cells assessed as inhibition of cell growth after 24 hrs by MTT assay", "format": "functional, cell-based", "details": "A549, 24 h", "outline": "as §1"}, "RKO [3]": {"test_system": "RKO", "experiment": "Anticancer activity against human RKO cells assessed as inhibition of cell growth after 48 hrs by MTT assay", "format": "functional, cell-based", "outline": "as §1"}, "A549 [4]": {"test_system": "A549", "experiment": "Anticancer activity against human A549 cells assessed as inhibition of cell growth after 72 hrs by MTT assay", "format": "functional, cell-based", "details": "A549, 72 h", "outline": "as §1"}, "[5]": {"experiment": "Anticancer activity against human DU145 cells assessed as inhibition of cell growth after 72 hrs by MTT assay", "format": "functional, cell-based", "details": "DU-145, 72 h", "outline": "as §1"}, "[6]": {"experiment": "Anticancer activity against human HCT116 cells assessed as inhibition of cell growth after 72 hrs by MTT assay", "format": "functional, cell-based", "details": "HCT-116, 72 h", "outline": "as §1"}, "RKO [7]": {"test_system": "RKO", "experiment": "Anticancer activity against human RKO cells assessed as inhibition of cell growth after 24 hrs by MTT assay", "format": "functional, cell-based", "outline": "as §1"}, "[8]": {"experiment": "Anticancer activity against human PANC1 cells assessed as inhibition of cell growth after 24 hrs by MTT assay", "format": "functional, cell-based", "details": "PANC-1, 24 h", "outline": "as §1"}, "[9]": {"experiment": "Anticancer activity against human PANC1 cells assessed as inhibition of cell growth after 72 hrs by MTT assay", "format": "functional, cell-based", "details": "PANC-1, 72 h", "outline": "as §1"}, "[10]": {"experiment": "Anticancer activity against human BxPC3 cells assessed as inhibition of cell growth after 24 hrs by MTT assay", "format": "functional, cell-based", "details": "BXPC-3, 24 h", "outline": "as §1"}, "[11]": {"experiment": "Anticancer activity against human BxPC3 cells assessed as inhibition of cell growth after 48 hrs by MTT assay", "format": "functional, cell-based", "details": "BXPC-3, 48 h", "outline": "as §1"}, "HT-29": {"test_system": "HT-29", "experiment": "Anticancer activity against human HT-29 cells assessed as inhibition of cell growth after 72 hrs by MTT assay", "format": "functional, cell-based", "details": "HT-29, 72 h", "outline": "as §1"}, "RKO [12]": {"test_system": "RKO", "experiment": "Potency index, ratio IC50 of 5-FU to IC50 of compound for anticancer activity against human RKO cells", "format": "functional", "outline": "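Colon lines (McCoy's 5A, 10% FBS, penicillin/streptomycin, 37 °C, 5% CO2) seeded at 3,000 cells/well and exposed 24, 48 or 72 h to DMSO or seven concentrations across 0.5–50 µM. MTT added 3 h before end; formazan dissolved in DMSO, absorbance read at 570 and 630 nm. IC50 (50% growth inhibition) from curve fitting; index is the 5-FU IC50 divided by the compound IC50.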"}, "HCT-116 [13]": {"test_system": "HCT-116", "experiment": "Decrease in number of viable cells in human HCT116 cells at 2.5 uM after 24 hrs by calcein-AM and ethidium homodimer-1 staining based flow cytometry analysis (reference value: 94.9%)", "format": "functional"}, "HCT-116 [14]": {"test_system": "HCT-116", "experiment": "Decrease in number of viable cells in human HCT116 cells at 5 uM after 24 hrs by calcein-AM and ethidium homodimer-1 staining based flow cytometry analysis (reference value: 94.9%)", "format": "functional"}, "HCT-116 [15]": {"test_system": "HCT-116", "experiment": "Induction of apoptosis in human HCT116 cells assessed as late apoptotic cells at 2.5 uM after 24 hrs by annexin-V staining based flow cytometry analysis (reference value: 1.06%)", "format": "functional"}, "HCT-116 [16]": {"test_system": "HCT-116", "experiment": "Induction of apoptosis in human HCT116 cells assessed as viable cells at 2.5 uM after 24 hrs by annexin-V staining based flow cytometry analysis (reference value: 90.38%)", "format": "functional", "details": "HCT-116, 24 h, read-out: Activity"}, "HCT-116 [17]": {"test_system": "HCT-116", "experiment": "Induction of apoptosis in human HCT116 cells assessed as early apoptotic cells at 5 uM after 24 hrs by annexin-V staining based flow cytometry analysis (reference value: 7.84%)", "format": "functional"}, "HCT-116 [18]": {"test_system": "HCT-116", "experiment": "Induction of apoptosis in human HCT116 cells assessed as late apoptotic cells at 5 uM after 24 hrs by annexin-V staining based flow cytometry analysis (reference value: 1.06%)", "format": "functional"}, "HCT-116 [19]": {"test_system": "HCT-116", "experiment": "Induction of apoptosis in human HCT116 cells assessed as necrotic cells at 5 uM after 24 hrs by annexin-V staining based flow cytometry analysis (reference value: 0.72%)", "format": "functional"}, "HCT-116 [20]": {"test_system": "HCT-116", "experiment": "Induction of apoptosis in human HCT116 cells assessed as late apoptotic cells after 24 hrs by annexin-V staining based flow cytometry analysis", "format": "functional, cell-based"}, "HCT-116 [21]": {"test_system": "HCT-116", "experiment": "Induction of apoptosis in human HCT116 cells assessed as early apoptotic cells at 1 uM after 24 hrs by caspase3/7 reagent based flow cytometry (reference value: 5.18%)", "format": "functional"}, "HCT-116 [22]": {"test_system": "HCT-116", "experiment": "Induction of apoptosis in human HCT116 cells assessed as late apoptotic cells at 1 uM after 24 hrs by caspase3/7 reagent based flow cytometry (reference value: 2.28%)", "format": "functional"}, "HCT-116 [23]": {"test_system": "HCT-116", "experiment": "Induction of apoptosis in human HCT116 cells assessed as necrotic cells at 1 uM after 24 hrs by caspase3/7 reagent based flow cytometry (reference value: 4.14%)", "format": "functional"}, "HCT-116 [24]": {"test_system": "HCT-116", "experiment": "Induction of apoptosis in human HCT116 cells assessed as early apoptotic cells at 2.5 uM after 24 hrs by caspase3/7 reagent based flow cytometry (reference value: 5.18%)", "format": "functional"}, "HCT-116 [25]": {"test_system": "HCT-116", "experiment": "Induction of apoptosis in human HCT116 cells assessed as late apoptotic cells at 2.5 uM after 24 hrs by caspase3/7 reagent based flow cytometry (reference value: 2.28%)", "format": "functional"}, "HCT-116 [26]": {"test_system": "HCT-116", "experiment": "Induction of apoptosis in human HCT116 cells assessed as necrotic cells at 2.5 uM after 24 hrs by caspase3/7 reagent based flow cytometry (reference value: 4.14%)", "format": "functional"}, "HCT-116 [27]": {"test_system": "HCT-116", "experiment": "Reduction in Bcl2 level in human HCT116 cells after 24 hrs by western blot analysis", "format": "functional, cell-based", "outline": "(§2)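 HCT116 cells (6 × 10^5/well) treated with rising concentrations for 24 h. Lysed in RIPA with phosphatase and protease inhibitors and PMSF, cleared at 15,000 g for 10 min. Lysates resolved by SDS-PAGE, transferred to PVDF, probed overnight in the cold with primary antibodies, then peroxidase-linked secondary for 1–4 h at room temperature, detected by ECL; β-actin antibody used.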"}, "HCT-116 [28]": {"test_system": "HCT-116", "experiment": "Reduction of XIAP level in human HCT116 cells after 24 hrs by western blot analysis", "format": "functional, cell-based", "outline": "as §2"}, "HCT-116 [29]": {"test_system": "HCT-116", "experiment": "Decrease in pro-caspase3 level in human HCT116 cells at 0.5 to 5 uM after 24 hrs by western blot analysis", "format": "functional, cell-based", "outline": "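HCT116 cells (6 × 10^5/well) treated for 24 h. Whole-cell lysates made in RIPA buffer with phosphatase and protease inhibitors and PMSF, cleared at 15,000 g, resolved by SDS-PAGE and transferred to PVDF. Blots probed overnight in the cold with primary antibodies, then peroxidase-linked secondaries, and detected by ECL; β-actin antibody used.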"}}, "note": "Activity calls are given as the source filed them. The rule behind the calls is not given here."}
{"smiles": "Br.Br.N=C(N)[Se]Cc1nc2ccccc2nc1C[Se]C(=N)N", "values": [{"measurement": "IC50", "setting": "[1]", "value": 3.3, "unit": "µM"}, {"measurement": "IC50", "setting": "A549 [2]", "value": 3000, "unit": "nM"}, {"measurement": "IC50", "setting": "RKO [3]", "value": 1900, "unit": "nM"}, {"measurement": "IC50", "setting": "A549 [4]", "value": 1000, "unit": "nM"}, {"measurement": "IC50", "setting": "[5]", "value": 1000, "unit": "nM"}, {"measurement": "IC50", "setting": "[6]", "value": 700, "unit": "nM"}, {"measurement": "IC50", "setting": "RKO [7]", "value": 3.8, "unit": "µM"}, {"measurement": "IC50", "setting": "[8]", "value": 6.6, "unit": "µM"}, {"measurement": "IC50", "setting": "[9]", "value": 2000, "unit": "nM"}, {"measurement": "IC50", "setting": "[10]", "value": 3.6, "unit": "µM"}, {"measurement": "IC50", "setting": "[11]", "value": 2900, "unit": "nM"}, {"measurement": "IC50", "setting": "HT-29", "value": 2200, "unit": "nM"}, {"measurement": "Ratio IC50", "setting": "RKO [12]", "value": ">50"}, {"measurement": "Activity", "setting": "HCT-116 [13]", "value": 92.2, "unit": "%"}, {"measurement": "Activity", "setting": "HCT-116 [14]", "value": 73.4, "unit": "%"}, {"measurement": "Activity", "setting": "HCT-116 [15]", "value": 11.64, "unit": "%"}, {"measurement": "viability at 2.5 µM", "setting": "HCT-116 [16]", "value": 66.2, "unit": "%"}, {"measurement": "Activity", "setting": "HCT-116 [17]", "value": 39.02, "unit": "%"}, {"measurement": "Activity", "setting": "HCT-116 [18]", "value": 35.68, "unit": "%"}, {"measurement": "Activity", "setting": "HCT-116 [19]", "value": 0.68, "unit": "%"}, {"measurement": "Activity", "setting": "HCT-116 [20]", "value": "Dose-dependent effect"}, {"measurement": "Activity", "setting": "HCT-116 [21]", "value": 7.18, "unit": "%"}, {"measurement": "Activity", "setting": "HCT-116 [22]", "value": 2.64, "unit": "%"}, {"measurement": "Activity", "setting": "HCT-116 [23]", "value": 3.18, "unit": "%"}, {"measurement": "Activity", "setting": "HCT-116 [24]", "value": 6.48, "unit": "%"}, {"measurement": "Activity", "setting": "HCT-116 [25]", "value": 5.72, "unit": "%"}, {"measurement": "Activity", "setting": "HCT-116 [26]", "value": 2.78, "unit": "%"}, {"measurement": "Activity", "setting": "HCT-116 [27]", "value": "Dose-dependent effect"}, {"measurement": "Activity", "setting": "HCT-116 [28]", "value": "Dose-dependent effect"}, {"measurement": "Activity", "setting": "HCT-116 [29]", "value": "Active"}]}
